Results on one compound are retold here after ChEMBL document CHEMBL1806361, “Discovery of potent, selective, and orally bioavailable quinoline-based dipeptidyl peptidase IV inhibitors targeting Lys554” (Bioorg Med Chem, 2011).

The nature of data set [1]: Metabolic stability in rat liver microsomes at 1 uM after 60 mins by HPLC with UV detectors in presence of NADPH. Conditions: read-out: Stability. Type of data set: ADME, Microsome. Summed up:
(§1)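 Hepatic microsomes (0.2 mg protein/mL final) and compound (1 µM final) were mixed on ice. Reaction started with NADPH, run 60 min at 37 °C, and stopped with ice-cold acetonitrile. Zero-time controls were quenched before compound addition.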
On the technique in general: Microsomes from liver hold many membrane-bound enzymes, among them those of drug oxidation.

Data set [2] is described as follows: Volume of distribution at steady state in rat at 1 mg/kg, po and 0.1 mg/kg, iv by LC/MS/MS. Type of data set: ADME, organism-based. To be noted: in vivo, read-out: Vdss. A digest of the protocol: (§2)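 Compound given orally at 1.0 mg/kg and intravenously at 0.1 mg/kg to rats and dogs. Blood sampled after dosing and spun to plasma. Plasma deproteinized with acetonitrile containing internal standard, then centrifuged. Supernatant diluted in 0.01 M ammonium acetate and spun again before LC/MS/MS quantitation. Values are means and SD of three experiments.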

The test system of data set [3] is Canis familiaris. Briefly: Oral bioavailability in dog at 1 mg/kg by LC/MS/MS. Type of data set: ADME, organism-based, Canis lupus familiaris. Conditions: in vivo. Summed up:
as §2

A short description of data set [4]: Metabolic stability in human liver microsomes at 1 uM after 60 mins by HPLC with UV detectors in presence of NADPH. In kind it is ADME, Microsome. Conditions: read-out: Stability. A digest of the protocol: as §1
Data set [5] in a line: Metabolic stability in dog liver microsomes at 1 uM after 60 mins by HPLC with UV detectors in presence of NADPH. In kind it is ADME, Canis lupus familiaris, Microsome. To be noted: read-out: Stability. A digest of the protocol:
as §1

Data set [6] in a line: Solubility of the compound in water at pH 6.8 by HPLC analysis. In kind it is physicochemical.
Data set [7] has as its system Canis familiaris. Briefly: AUC in dog at 1 mg/kg, po by LC/MS/MS. Type of data set: ADME, organism-based, Canis lupus familiaris, Plasma. Details: dose 1 mg/kg, route oral. Conditions: in vivo. A digest of the protocol:
as §2

The subject of data set [8] is Rattus norvegicus. In words: AUC in rat at 1 mg/kg, po by LC/MS/MS. The arrangement: dose 1 mg/kg, route oral. Type of data set: ADME, organism-based, Plasma. Conditions: in vivo. Summed up:
as §2

Data set [9] is described as follows: Volume of distribution at steady state in dog at 1 mg/kg, po and 0.1 mg/kg, iv by LC/MS/MS. Type of data set: ADME, organism-based, Canis lupus familiaris. To be noted: in vivo, read-out: Vdss. Summed up: as §2
For data set [10], the system named is Rattus norvegicus. In words: Oral bioavailability in rat at 1 mg/kg by LC/MS/MS. In kind it is ADME, organism-based. To be noted: in vivo. A digest of the protocol:
as §2

For orientation: solubility means how much of the substance goes into solution per volume. The low end stands for little dissolved substance, the high end for much dissolved substance. As a reminder, the AUC is the area under the concentration-time curve, a measure of exposure. Read a high AUC as more exposure. Take `Cc1ccc(-c2c(CN)c(CC(C)C)nc3ccc(N4CC(=O)NCC4=O)cc23)cc1.Cl.Cl`: the figures for the microsomal CLint at 1 µM in [1], in data set [4] and in data set [5] were 96 µL/min/mg, 16 µL/min/mg and 2 µL/min/mg, respectively. The Vd in data set [2] was 10.7 L/kg; in [9] it was 1.49 L/kg. Moreover, the F turned out to be 49.2% with Canis familiaris [3] and 8% with Rattus norvegicus [10]. For the same compound, the solubility in data set [6] was above 5000 µg/mL. For the same compound, the values for the AUC in the data set with Canis familiaris [7] and with Rattus norvegicus [8] were 1410 ng·h/mL and 28.5 ng·h/mL, respectively.
